Our source for the IC50, selectivity ratio and Survival values is ChEMBL document CHEMBL1153346, “Structure-activity study of pentamidine analogues as antiprotozoal agents” (J Med Chem, 2009).

In data set [1] the test system is Trypanosoma brucei rhodesiense. As to the kind of experiment: Antiprotozoal activity against Trypanosoma brucei rhodesiense STIB900 trypomastigotes after 70 hrs by alamar blue assay. In kind it is functional, organism-based. The procedure, abridged:
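Bloodstream forms, 2000 per well, in MEM with Earle's salts plus 0.2 mM 2-mercaptoethanol, 1 mM pyruvate, 0.5 mM hypoxanthine and 15% heat-inactivated horse serum. Exposed to serial dilutions (DMSO ≤1%) for 70 h at 37 °C in 5% CO₂. Resazurin then added for a further 2-6 h. IC50 from sigmoidal curves; two independent runs in duplicate.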

In the next data set the test system is Leishmania donovani. As to the kind of experiment: Antiprotozoal activity against Leishmania donovani MHOM/SD/62/1S-CL2D axenic amastigotes after 72 hrs. In kind it is functional, organism-based. The procedure, abridged:
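L. donovani axenic amastigotes, adapted from promastigotes and grown in amastigote medium at 37 °C. 6 × 10⁴ parasites per well with 2-fold compound dilutions (DMSO ≤1%), incubated 72 h at 37 °C in humidified 5% CO₂. Growth read by tetrazolium (CellTiter) absorbance at 490 nm. IC50 from a four-parameter dose-response fit. Average of duplicate determinations.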

The nature of data set [2]: Selectivity index, ratio of IC50 for rat L6 cells to IC50 for chloroquine-resistant Plasmodium falciparum K1. In kind it is toxicity, cell-based. The conditions noted are these: read-out: Ratio IC50. The method in brief: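 Ratio of L6 IC50 to K1 IC50. L6 cells: Alamar blue assay after 70 h, 37 °C. K1: [3H]-hypoxanthine incorporation in infected red cells over 48 + 24 h at 37 °C under low O2. IC50s from sigmoidal curves, two independent runs in duplicate.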

A short description of data set [3]: Selectivity index, ratio of IC50 for rat L6 cells to IC50 for Leishmania donovani MHOM/SD/62/1S-CL2D axenic amastigotes. In kind it is toxicity, cell-based. The conditions noted are these: read-out: Ratio IC50. The method in brief: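 Amastigotes: 6 × 10⁴ parasites/well with 2-fold dilutions, 72 h at 37 °C in 5% CO2. Growth read by tetrazolium CellTiter absorbance at 490 nm; IC50 from a four-parameter dose-response fit.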

Data set [4] deals with Trypanosoma brucei rhodesiense. As to the kind of experiment: Antitrypanosomal activity against Trypanosoma brucei rhodesiense STIB900 trypomastigotes infected in NMRI mouse assessed as mouse survival at 10 mg/kg, ip administered from day 3 to day 6 postinfection. In kind it is functional. The conditions noted are these: route intraperitoneal. The method in brief:
(§1)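 STIB900 acute mouse model. Dosing was intraperitoneal, daily for four days, in DMSO diluted with water to 10% final DMSO. An infected untreated control group was kept. Tail blood was checked for parasitemia to day 60, and deaths were recorded to give mean survival days. Mice surviving and aparasitemic at day 60 counted as cured.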

A short description of data set [5]: Selectivity index, ratio of IC50 for rat L6 cells to IC50 for Trypanosoma brucei rhodesiense STIB900 trypomastigotes. In kind it is toxicity, cell-based. The conditions noted are these: read-out: Ratio IC50. The procedure, abridged: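 Ratio of L6 IC50 to STIB900 IC50. L6 cells: 4000/well in RPMI 1640 with 10% FBS, 70 h at 37 °C. Bloodstream forms: 2000/well in supplemented MEM with 15% horse serum, 70 h at 37 °C. Both read by Alamar blue fluorescence; IC50s from sigmoidal curves, two independent runs in duplicate.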

The next data set concerns L6. As to the kind of experiment: Cytotoxicity against rat L6 cells after 70 hrs by alamar blue assay. In kind it is cell-based. The conditions noted are these: L6, 70 h. The procedure, abridged: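 L6 rat myoblasts, 4000 per well, in RPMI 1640 with 2 mM L-glutamine, HEPES, NaHCO₃ and 10% FBS. Exposed to serial dilutions (DMSO ≤1%) for 70 h at 37 °C in humidified 5% CO₂. Resazurin then added for 2-3 h; fluorescence read at ex 536/em 588 nm. IC50 from sigmoidal curves; two independent runs in duplicate.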

The test system of a further data set is Plasmodium falciparum. As to the kind of experiment: Antiprotozoal activity after 48 hrs against chloroquine-resistant Plasmodium falciparum K1 infected erythrocytes by [3H]hypoxanthine uptake. In kind it is functional, organism-based. The method in brief:
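Erythrocytic stages in infected human red cells (hematocrit 1.25%, parasitemia 0.3%) in supplemented RPMI 1640 with Albumax II. Serial dilutions incubated at 37 °C in 93% N2/4% CO2/3% O2. [3H]-hypoxanthine (0.5 µCi/well) added at 48 h, then 24 h more. Incorporation counted by scintillation. IC50 from sigmoidal curves; two independent runs in duplicate.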

The subject of data set [6] is Trypanosoma brucei rhodesiense. As to the kind of experiment: Antitrypanosomal activity against Trypanosoma brucei rhodesiense STIB900 trypomastigotes infected in NMRI mouse assessed as mouse survival at 5 mg/kg, ip administered from day 3 to day 6 postinfection. In kind it is functional. The conditions noted are these: route intraperitoneal. The method in brief:
as §1

Data set [7] deals with Trypanosoma brucei rhodesiense. As to the kind of experiment: Antitrypanosomal activity against Trypanosoma brucei rhodesiense STIB900 trypomastigotes infected in NMRI mouse assessed as mouse survival at 20 mg/kg, ip administered from day 3 to day 6 postinfection. In kind it is functional. The conditions noted are these: route intraperitoneal. The method in brief: as §1

As to `Cl.Cl.N=C(N)c1ccc(OCCCCCOc2ccc(C(=N)N)c(F)c2)cc1F`, the IC50 came out at 13 nM in data set [1], 1880 nM in the data set on Leishmania donovani, 6900 nM with L6 and 15 nM in the data set with Plasmodium falciparum. Moreover, the selectivity ratio in data set [2] was determined as 460; in data set [3] it was 4; in data set [5], 531. Besides, the Survival in data set [4] was >33 days.
In the case of `CC(C)NC(=N)c1ccc(OCCCCCOc2ccc(C(=N)NC(C)C)cc2)cc1.Cl.Cl`, the IC50 was 27 nM in data set [1], 17800 nM with Leishmania donovani, 150000 nM in the data set on L6 and 3 nM with Plasmodium falciparum. In addition, the selectivity ratio in data set [2] turned out to be 50000; in data set [3], 8; in [5], 5560. In addition, the Survival in [6] is >41.3 days.
For `CC(C)NC(=N)c1ccc(OCCCOc2ccc(C(=N)NC(C)C)cc2)cc1.Cl.Cl`, the 50% inhibitory concentration (IC50) in [1] is 93 nM; in the data set on Leishmania donovani, 7110 nM; in the data set with L6, > 192000 nM; with Plasmodium falciparum it was 25 nM. The selectivity ratio is > 7680 in data set [2], > 27 in data set [3] and > 2060 in data set [5]. The Survival in data set [4] was >38.5 days.
As for `COc1cc(C2=NCCN2)ccc1OCCCOc1ccc(C2=NCCN2)cc1OC.Cl.Cl`, the IC50 stood at 90 nM in [1], 34600 nM in the data set with Leishmania donovani, 105000 nM with L6 and 55 nM in the data set on Plasmodium falciparum. Further, the selectivity ratio in data set [2] was found to be 1910; in [3] it was 3; in data set [5] it was 1170. For the same molecule, the values for the Survival in [4] and in data set [7] were >32.8 days and >60 days, respectively.
In the case of `N=C(N)c1ccc(OCCCCCOc2ccc(C(=N)N)cc2[N+](=O)[O-])c([N+](=O)[O-])c1`, the IC50 came to 98 nM in [1], 11400 nM with Leishmania donovani, 37300 nM in the data set with L6 and 24 nM with Plasmodium falciparum. The selectivity ratio was 1550 in [2], 3 in data set [3] and 381 in [5].
Regarding `c1cc(OCCCCCOc2cccc(C3=NCCN3)c2)cc(C2=NCCN2)c1`, the IC50 in data set [1] was determined as 1490 nM; in the data set with Leishmania donovani, 22400 nM; in the data set with L6, 100000 nM; with Plasmodium falciparum, 24 nM. The selectivity ratio came out at 4170 in [2], 4 in data set [3] and 67 in data set [5].
Turning to `Cl.N=C(N)c1ccc(OCCCCCOc2ccc(C(=N)N)cc2)cc1` [PENTAMIDINE HYDROCHLORIDE], the IC50 in data set [1] was 7 nM; with Plasmodium falciparum, 14 nM. Besides, the Survival in data set [4] is >43.5 days; in [7], >44.3 days.
In the case of `Cl.N=C(N)c1ccc(NCCCCCNc2ccc(C(=N)N)cc2)cc1`, the IC50 was < 1 nM in [1], 502 nM in the data set with Leishmania donovani, 950 nM with L6 and 6 nM in the data set with Plasmodium falciparum. In addition, the selectivity ratio was 158 in [2], 2 in data set [3] and > 950 in data set [5]. The Survival in data set [6] is >29.3 days.
For the molecule `N=C(N)c1ccc(OCCCOc2ccc(C(=N)N)cc2[N+](=O)[O-])c([N+](=O)[O-])c1`, the IC50 was 188 nM in data set [1], 30900 nM in the data set with Leishmania donovani, 22800 nM with L6 and 35 nM with Plasmodium falciparum. For the same molecule, the selectivity ratio turned out to be 651 in data set [2], 0.7 in [3] and 121 in data set [5].
In the case of `N=C(N)c1ccc(OCCCOc2ccc(C(=O)O)cc2)cc1`, the IC50 in data set [1] is > 257000 nM; with Leishmania donovani it was > 100000 nM; with L6, 167000 nM; with Plasmodium falciparum it was > 2800 nM. Further, the results for the selectivity ratio in data set [2], in data set [3] and in data set [5] were < 60, < 2 and < 0.6, respectively.
As to `Cl.Cl.N=C(N)c1ccc(OCCCCCCOc2ccc(C(=N)N)cc2)cc1`, the IC50 turned out to be 36 nM in data set [1], 1970 nM with Leishmania donovani, 10500 nM in the data set with L6 and 15 nM with Plasmodium falciparum. Also, the selectivity ratio in data set [2] turned out to be 700; in data set [3] it was 5; in data set [5], 292. The Survival is >44.3 days in [6] and >51.8 days in data set [7].
`N=C(N)c1ccc(S(=O)(=O)CCCCCS(=O)(=O)c2ccc(C(=N)N)cc2)cc1`: the half-inhibitory concentration (IC50) in data set [1] is 28100 nM; in the data set with Leishmania donovani, > 100000 nM; with L6, > 174000 nM; in the data set on Plasmodium falciparum, 98 nM. The figures for the selectivity ratio in data set [2], in data set [3] and in data set [5] were > 1780, 2 and > 6, respectively.
On to `Cl.Cl.N=C(N)c1ccc(OCCCOc2ccc(C(=N)N)cc2N)c(N)c1`, for which the IC50 worked out at 156 nM in [1], 68700 nM in the data set with L6 and 27 nM with Plasmodium falciparum. The selectivity ratio turned out to be 2540 in data set [2] and 440 in data set [5]. In addition, in data set [7], the Survival is >40 days.
As to `Oc1cc(OCCCCCOc2ccc(C3=NCCN3)c(O)c2)ccc1C1=NCCN1`, the IC50 in data set [1] is 3700 nM; in the data set on Leishmania donovani, > 100000 nM; in the data set with L6, > 169000 nM; in the data set with Plasmodium falciparum, 98 nM. For the same molecule, the figures for the selectivity ratio in [2], in [3] and in data set [5] were > 1720, 2 and > 46, respectively.
For the molecule `c1cc(OCCCCCCOc2cccc(C3=NCCN3)c2)cc(C2=NCCN2)c1`, the IC50 in data set [1] was determined as 875 nM; with Leishmania donovani it was 21900 nM; with L6, 99000 nM; in the data set on Plasmodium falciparum it was 20 nM. In addition, the values for the selectivity ratio in [2], in data set [3] and in data set [5] were 4950, 5 and 113, respectively.
`Cl.Cl.N=C(N)c1ccc(OCCCOc2ccc(C3=NCCN3)cc2)cc1`: the IC50 in data set [1] was determined as 18 nM; with Leishmania donovani, 2980 nM; in the data set with L6, 71600 nM; in the data set with Plasmodium falciparum it was 18 nM. Moreover, the figures for the selectivity ratio in data set [2], in data set [3] and in data set [5] were 3980, 24 and 3980, respectively. The Survival in [4] is >26.8 days.
For `Cl.Cl.N=C(N)c1cccc(OCCCCCCOc2cccc(C(=N)N)c2)c1`, the IC50 stood at 75 nM in data set [1], 2380 nM with Leishmania donovani, 17100 nM in the data set with L6 and 13 nM in the data set with Plasmodium falciparum. The values for the selectivity ratio in [2], in data set [3] and in data set [5] were 1320, 7 and 228, respectively. Also, the Survival in [7] was >36 days.
For `N=C(N)c1ccc(OCCCCCOc2ccc(/C(N)=N\O)cc2)cc1`, the IC50 was 289 nM in data set [1], 55600 nM with Leishmania donovani, 11600 nM in the data set on L6 and 234 nM in the data set on Plasmodium falciparum. For the same molecule, the selectivity ratio in data set [2] is 50; in data set [3], < 1; in [5], 40.
In the case of `c1cc(OCCCOc2cccc(C3=NCCN3)c2)cc(C2=NCCN2)c1`, the IC50 was 4300 nM in data set [1], 30800 nM in the data set with Leishmania donovani, 43500 nM in the data set on L6 and 5390 nM with Plasmodium falciparum. The selectivity ratio in data set [2] came out at 8; in data set [3], 1; in [5] it was 10.
As for `CC(C)NC(=N)c1ccc(OCCCCCOc2ccc(C(=N)NC(C)C)c(O)c2)cc1O`, the IC50 is 14700 nM in data set [1], > 100000 nM in the data set on Leishmania donovani, > 156000 nM in the data set with L6 and 581 nM in the data set with Plasmodium falciparum. Moreover, the selectivity ratio was > 269 in data set [2], 2 in data set [3] and > 11 in [5].
